Test [1] addresses T1, Stromal interaction molecule 1 & 2/Calcium release-activated calcium channel protein 1 (Mus musculus) (UniProt Q8BWG9+P70302+P83093). Kind of test: Modulation of STIM1/STIM2/Orai1 in mouse BV2 cells assessed as induction of store-operated calcium entry by measuring residual activity at 10 uM preincubated for 30 mins followed by tBhQ-mediated Ca2+ depletion and Ca2+ re-addition to extracellular solution measured for 600 secs by Fluo-4 AM-based fluorometric assay relative to control. In kind it is cell-based.

Test [2] concerns the target T2, Short transient receptor potential channel 1 & 3/Stromal interaction molecule 1/Calcium release-activated calcium channel protein 1 (Homo sapiens) (UniProt Q96D31+Q13507+Q13586+P48995). Kind of test: Modulation of TRPC1/TRPC3/STIM1/Orai1 in HEK cells assessed as induction of store-operated calcium entry by measuring residual activity at 10 uM preincubated for 30 mins followed by tBhQ-mediated Ca2+ depletion and Ca2+ re-addition to extracellular solution measured for 600 secs by Fluo-4 AM-based fluorometric assay relative to control. The class given is cell-based.

For test [3], the system named is Jurkat. Kind of test: Induction of store-operated calcium entry in human Jurkat cells assessed as induction of store-operated calcium entry by measuring residual activity at 10 uM preincubated for 30 mins followed by tBhQ-mediated Ca2+ depletion and Ca2+ re-addition to extracellular solution measured for 600 secs by Fluo-4 AM-based fluorometric assay relative to control. The class given is cell-based.

Another test is filed under the species Homo sapiens. Kind of test: Modulation of Orai1/STIM1 (unknown origin) expressed in HEK cells assessed as potentiation of store-operated calcium currents by measuring reduction in time constant of channel activation in presence of 20 mM BAPTA and 150 nM Ca2+ containing internal solution by patch clamp assay relative to control. In kind it is cell-based.
The target of test [4] is Transient receptor potential cation channel subfamily V member 1 (Homo sapiens) (UniProt Q8NER1). The test is described as follows: Antagonist activity at TRPV1 (unknown origin) expressed in HEK cells assessed as inhibition of capsaicin-induced calcium increase at 10 uM by fura-2-based assay. In kind it is cell-based. An outline of the steps:
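TRPV1-overexpressing Hek cells; calcium rise evoked by capsaicin (100 nM), test compounds at 10 μM; peak amplitude read out; mean ± SEM of 600 cells from 30 plates on four separate experimental days.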

The target of test [5] is Transient receptor potential cation channel subfamily M member 8 (Homo sapiens) (UniProt Q7Z2W7). The test is described as follows: Antagonist activity at TRPM8 (unknown origin) expressed in HEK cells assessed as inhibition of menthol -mediated calcium increase at 10 uM by fura-2-based assay. In kind it is cell-based. The procedure, abridged: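 TRPM8-overexpressing Hek cells; calcium rise evoked by menthol (100 μM), test compounds at 10 μM; peak amplitude read out; mean ± SEM of 600 cells from 30 plates on four separate experimental days.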
Sequence of Transient receptor potential cation channel subfamily M member 8 (Homo sapiens) (Q7Z2W7 whole entry, looked up): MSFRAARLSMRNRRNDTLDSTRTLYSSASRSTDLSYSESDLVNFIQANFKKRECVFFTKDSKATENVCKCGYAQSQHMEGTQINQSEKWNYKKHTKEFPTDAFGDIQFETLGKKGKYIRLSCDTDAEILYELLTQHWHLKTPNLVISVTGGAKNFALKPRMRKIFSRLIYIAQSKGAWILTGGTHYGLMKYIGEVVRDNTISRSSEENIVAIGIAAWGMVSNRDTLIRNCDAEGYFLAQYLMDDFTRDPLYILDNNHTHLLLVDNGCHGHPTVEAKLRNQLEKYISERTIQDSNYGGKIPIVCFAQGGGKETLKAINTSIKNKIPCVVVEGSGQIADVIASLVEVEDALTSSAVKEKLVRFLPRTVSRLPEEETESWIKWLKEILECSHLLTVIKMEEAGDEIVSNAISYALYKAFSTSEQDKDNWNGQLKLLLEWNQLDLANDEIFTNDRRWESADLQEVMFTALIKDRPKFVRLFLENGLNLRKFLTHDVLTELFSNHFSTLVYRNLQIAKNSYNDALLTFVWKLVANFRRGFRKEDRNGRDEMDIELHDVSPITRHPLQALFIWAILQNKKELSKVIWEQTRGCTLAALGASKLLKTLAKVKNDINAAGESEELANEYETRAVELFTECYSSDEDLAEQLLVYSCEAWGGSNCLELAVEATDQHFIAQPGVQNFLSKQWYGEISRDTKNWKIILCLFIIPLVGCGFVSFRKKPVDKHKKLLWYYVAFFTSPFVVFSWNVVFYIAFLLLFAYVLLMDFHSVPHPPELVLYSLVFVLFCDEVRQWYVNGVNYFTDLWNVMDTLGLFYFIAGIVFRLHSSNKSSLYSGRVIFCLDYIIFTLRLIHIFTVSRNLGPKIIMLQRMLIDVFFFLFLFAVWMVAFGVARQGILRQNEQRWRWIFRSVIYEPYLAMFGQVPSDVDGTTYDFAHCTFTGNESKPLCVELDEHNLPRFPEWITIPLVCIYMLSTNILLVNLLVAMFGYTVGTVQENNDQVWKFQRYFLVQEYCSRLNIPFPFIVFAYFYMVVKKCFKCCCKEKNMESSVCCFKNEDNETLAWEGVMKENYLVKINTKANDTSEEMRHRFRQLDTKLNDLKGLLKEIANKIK

Test [6] has as its target T2, Short transient receptor potential channel 1 & 3/Stromal interaction molecule 1/Calcium release-activated calcium channel protein 1 (Homo sapiens). The test is described as follows: Modulation of TRPC1/TRPC3/STIM1/Orai1 in HEK cells assessed as induction of store-operated calcium entry by measuring increase in AUC of calcium entry at 0.3 to 10 uM preincubated for 30 mins followed by tBhQ-mediated Ca2+ depletion and Ca2+ re-addition to extracellular solution measured for 600 secs by Fluo-4 AM-based fluorometric assay relative to control. The class given is cell-based.

The target is the same in test [7]. Kind of test: Modulation of TRPC1/TRPC3/STIM1/Orai1 in HEK cells assessed as induction of store-operated calcium entry by measuring increase in peak amplitude at 0.3 to 10 uM preincubated for 30 mins followed by tBhQ-mediated Ca2+ depletion and Ca2+ re-addition to extracellular solution measured for 600 secs by Fluo-4 AM-based fluorometric assay relative to control. The class given is cell-based.

Test [8] concerns the target T1, Stromal interaction molecule 1 & 2/Calcium release-activated calcium channel protein 1 (Mus musculus). Kind of test: Modulation of STIM1/STIM2/Orai1 in mouse BV2 cells assessed as induction of store-operated calcium entry by measuring increase in AUC of calcium entry at 0.3 to 10 uM preincubated for 30 mins followed by tBhQ-mediated Ca2+ depletion and Ca2+ re-addition to extracellular solution measured for 600 secs by Fluo-4 AM-based fluorometric assay relative to control. In kind it is cell-based.

Test [9] shares this target. The test is described as follows: Modulation of STIM1/STIM2/Orai1 in mouse BV2 cells assessed as induction of store-operated calcium entry by measuring increase in peak amplitude at 0.3 to 10 uM preincubated for 30 mins followed by tBhQ-mediated Ca2+ depletion and Ca2+ re-addition to extracellular solution measured for 600 secs by Fluo-4 AM-based fluorometric assay relative to control. In kind it is cell-based.

The test system of test [10] is Jurkat. Kind of test: Induction of store-operated calcium entry in human Jurkat cells assessed as induction of store-operated calcium entry by measuring increase in peak amplitude at 0.3 to 10 uM preincubated for 30 mins followed by tBhQ-mediated Ca2+ depletion and Ca2+ re-addition to extracellular solution measured for 600 secs by Fluo-4 AM-based fluorometric assay relative to control. The class given is cell-based.

Test [11] has as its system Jurkat. Kind of test: Induction of store-operated calcium entry in human Jurkat cells assessed as induction of store-operated calcium entry by measuring increase in slope at 0.3 to 10 uM preincubated for 30 mins followed by tBhQ-mediated Ca2+ depletion and Ca2+ re-addition to extracellular solution measured for 600 secs by Fluo-4 AM-based fluorometric assay relative to control. In kind it is cell-based.

The target in test [12] is ORAI1/STIM1 (Homo sapiens) (UniProt Q96D31+Q13586). The test is described as follows: Modulation of Orai1/STIM1 (unknown origin) expressed in HEK cells assessed as potentiation of store-operated calcium currents in presence of 20 mM BAPTA and 150 nM Ca2+ containing internal solution by patch clamp assay relative to control. The class given is cell-based.
Sequence of ORAI1/STIM1 (Homo sapiens) (Q13586 23-685 partner limits assumed): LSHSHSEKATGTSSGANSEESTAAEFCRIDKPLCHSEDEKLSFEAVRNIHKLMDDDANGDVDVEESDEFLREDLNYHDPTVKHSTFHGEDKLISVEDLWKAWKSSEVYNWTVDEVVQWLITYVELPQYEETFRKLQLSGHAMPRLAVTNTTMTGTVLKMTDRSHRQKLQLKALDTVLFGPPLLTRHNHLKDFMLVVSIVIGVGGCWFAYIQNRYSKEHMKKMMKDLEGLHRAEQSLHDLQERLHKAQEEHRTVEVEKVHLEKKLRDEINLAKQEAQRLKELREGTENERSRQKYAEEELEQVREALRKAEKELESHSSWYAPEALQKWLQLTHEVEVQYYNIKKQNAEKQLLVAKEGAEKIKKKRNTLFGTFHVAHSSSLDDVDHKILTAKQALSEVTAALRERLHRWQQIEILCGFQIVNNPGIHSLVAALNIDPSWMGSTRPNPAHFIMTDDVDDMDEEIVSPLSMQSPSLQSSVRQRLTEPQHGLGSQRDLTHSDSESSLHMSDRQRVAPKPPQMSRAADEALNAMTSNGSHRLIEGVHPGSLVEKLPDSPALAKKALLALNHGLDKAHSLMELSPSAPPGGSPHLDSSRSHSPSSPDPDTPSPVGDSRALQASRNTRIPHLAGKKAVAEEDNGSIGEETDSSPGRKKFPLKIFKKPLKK
Sequence of ORAI1/STIM1 (Homo sapiens) (Q96D31 whole entry): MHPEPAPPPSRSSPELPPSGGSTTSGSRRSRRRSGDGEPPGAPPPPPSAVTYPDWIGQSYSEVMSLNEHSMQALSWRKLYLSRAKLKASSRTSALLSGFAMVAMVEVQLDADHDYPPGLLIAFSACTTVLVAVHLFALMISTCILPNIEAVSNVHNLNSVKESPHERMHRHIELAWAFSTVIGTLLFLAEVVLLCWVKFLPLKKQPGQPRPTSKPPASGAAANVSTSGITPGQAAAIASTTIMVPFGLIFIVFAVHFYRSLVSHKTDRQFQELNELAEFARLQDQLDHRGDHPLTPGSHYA
In test [13] the target is T2, Short transient receptor potential channel 1 & 3/Stromal interaction molecule 1/Calcium release-activated calcium channel protein 1 (Homo sapiens). The test is described as follows: Modulation of TRPC1/TRPC3/STIM1/Orai1 in HEK cells assessed as induction of store-operated calcium entry by measuring residual activity at 10 uM in presence of shTRPC1 preincubated for 30 mins followed by tBhQ-mediated Ca2+ depletion and Ca2+ re-addition to extracellular solution measured for 600 secs by Fluo-4 AM-based fluorometric assay relative to control. In kind it is cell-based.

Test [14] deals with T1, Stromal interaction molecule 1 & 2/Calcium release-activated calcium channel protein 1 (Mus musculus). The test is described as follows: Modulation of STIM1/STIM2/Orai1 in mouse BV2 cells assessed as induction of store-operated calcium entry at 10 uM preincubated for 30 mins followed by tBhQ-mediated Ca2+ depletion and Ca2+ re-addition to extracellular solution measured for 800 secs by Fluo-4 AM-based fluorometric assay relative to control. The class given is cell-based. An outline of the steps:
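Microplate Fluo-4 assay in mouse microglial BV-2 cells. Stores emptied with tBhQ (50 μM) in presence of compound (10 μM); extracellular Ca2+ re-added after 600 s and intracellular Ca2+ read fluorimetrically; SOCE expressed versus control.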

The target in test [15] is T2, Short transient receptor potential channel 1 & 3/Stromal interaction molecule 1/Calcium release-activated calcium channel protein 1 (Homo sapiens). Kind of test: Modulation of TRPC1/TRPC3/STIM1/Orai1 in HEK cells assessed as induction of store-operated calcium entry at 10 uM preincubated for 30 mins followed by tBhQ-mediated Ca2+ depletion and Ca2+ re-addition to extracellular solution measured for 800 secs by Fluo-4 AM-based fluorometric assay relative to control. In kind it is cell-based.

The test system of test [16] is Jurkat. Kind of test: Induction of store-operated calcium entry in human Jurkat cells assessed as induction of store-operated calcium entry at 10 uM preincubated for 30 mins followed by tBhQ-mediated Ca2+ depletion and Ca2+ re-addition to extracellular solution measured for 800 secs by Fluo-4 AM-based fluorometric assay relative to control. The class given is cell-based.

The subject of test [17] is voltage-gated calcium channel (Mus musculus). The test is described as follows: Antagonist activity at voltage-gated calcium channels in C57/BL6 mouse cerebellar granule cells assessed as inhibition of KCl-induced voltage dependent calcium entry at 10 uM by fura-2-based assay.

Experimental findings from ChEMBL document CHEMBL4152384, “Pyrtriazoles, a Novel Class of Store-Operated Calcium Entry Modulators: Discovery, Biological Profiling, and in Vivo Proof-of-Concept Efficacy in Acute Pancreatitis” (J Med Chem, 2018) are described below.

Calls of active or inactive are those of the source. No cut-off for these calls is given here.

T2 sequence (P48995 whole entry partner): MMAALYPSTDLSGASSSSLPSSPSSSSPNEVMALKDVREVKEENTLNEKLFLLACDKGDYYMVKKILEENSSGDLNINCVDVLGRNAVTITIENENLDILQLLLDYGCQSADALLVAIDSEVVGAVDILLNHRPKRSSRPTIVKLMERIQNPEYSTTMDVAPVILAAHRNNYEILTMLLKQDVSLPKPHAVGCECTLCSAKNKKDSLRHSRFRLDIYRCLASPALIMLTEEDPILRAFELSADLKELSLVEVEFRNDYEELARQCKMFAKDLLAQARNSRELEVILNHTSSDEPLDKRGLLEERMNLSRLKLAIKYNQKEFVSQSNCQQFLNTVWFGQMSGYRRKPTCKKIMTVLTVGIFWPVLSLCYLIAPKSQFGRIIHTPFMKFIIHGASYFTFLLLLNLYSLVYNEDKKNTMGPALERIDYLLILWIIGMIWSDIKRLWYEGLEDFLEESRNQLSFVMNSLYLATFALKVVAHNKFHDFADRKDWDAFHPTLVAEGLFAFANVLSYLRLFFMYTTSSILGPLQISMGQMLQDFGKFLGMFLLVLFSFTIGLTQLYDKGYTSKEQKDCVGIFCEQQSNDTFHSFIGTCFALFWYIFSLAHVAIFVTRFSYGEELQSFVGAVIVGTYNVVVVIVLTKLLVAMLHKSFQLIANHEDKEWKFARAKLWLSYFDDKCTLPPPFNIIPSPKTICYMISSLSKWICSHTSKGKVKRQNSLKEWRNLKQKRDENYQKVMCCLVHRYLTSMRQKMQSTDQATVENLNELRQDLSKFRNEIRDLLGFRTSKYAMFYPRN
T2 sequence (Q13507 whole entry partner): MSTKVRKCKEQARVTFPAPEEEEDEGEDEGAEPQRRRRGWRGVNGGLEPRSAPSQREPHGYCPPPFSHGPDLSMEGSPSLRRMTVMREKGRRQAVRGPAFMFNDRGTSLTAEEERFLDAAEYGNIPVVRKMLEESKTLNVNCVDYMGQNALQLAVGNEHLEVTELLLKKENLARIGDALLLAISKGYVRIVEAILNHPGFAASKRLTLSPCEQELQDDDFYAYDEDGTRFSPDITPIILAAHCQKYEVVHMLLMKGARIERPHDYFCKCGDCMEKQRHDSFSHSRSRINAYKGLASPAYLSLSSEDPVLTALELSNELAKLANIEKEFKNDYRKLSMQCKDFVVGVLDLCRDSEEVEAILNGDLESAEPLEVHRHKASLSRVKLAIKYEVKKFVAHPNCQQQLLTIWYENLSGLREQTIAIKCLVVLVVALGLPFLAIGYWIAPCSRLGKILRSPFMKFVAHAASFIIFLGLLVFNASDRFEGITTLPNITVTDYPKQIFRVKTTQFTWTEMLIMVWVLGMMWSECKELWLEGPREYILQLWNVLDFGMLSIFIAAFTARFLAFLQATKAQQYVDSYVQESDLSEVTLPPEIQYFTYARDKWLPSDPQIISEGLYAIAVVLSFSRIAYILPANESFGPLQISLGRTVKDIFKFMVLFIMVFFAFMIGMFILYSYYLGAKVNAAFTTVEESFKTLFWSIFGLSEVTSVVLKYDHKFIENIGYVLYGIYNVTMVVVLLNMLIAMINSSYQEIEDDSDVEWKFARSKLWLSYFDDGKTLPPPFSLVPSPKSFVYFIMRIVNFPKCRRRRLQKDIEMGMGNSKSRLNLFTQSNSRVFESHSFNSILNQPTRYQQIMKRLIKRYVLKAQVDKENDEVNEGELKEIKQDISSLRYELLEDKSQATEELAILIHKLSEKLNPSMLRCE
T2 sequence (Q13586 23-685 partner limits assumed): as the sequence (Q13586 23-685 partner limits assumed) above
T2 sequence (Q96D31 whole entry): as the sequence (Q96D31 whole entry) above
Sequence of Transient receptor potential cation channel subfamily V member 1 (Homo sapiens) (Q8NER1 whole entry): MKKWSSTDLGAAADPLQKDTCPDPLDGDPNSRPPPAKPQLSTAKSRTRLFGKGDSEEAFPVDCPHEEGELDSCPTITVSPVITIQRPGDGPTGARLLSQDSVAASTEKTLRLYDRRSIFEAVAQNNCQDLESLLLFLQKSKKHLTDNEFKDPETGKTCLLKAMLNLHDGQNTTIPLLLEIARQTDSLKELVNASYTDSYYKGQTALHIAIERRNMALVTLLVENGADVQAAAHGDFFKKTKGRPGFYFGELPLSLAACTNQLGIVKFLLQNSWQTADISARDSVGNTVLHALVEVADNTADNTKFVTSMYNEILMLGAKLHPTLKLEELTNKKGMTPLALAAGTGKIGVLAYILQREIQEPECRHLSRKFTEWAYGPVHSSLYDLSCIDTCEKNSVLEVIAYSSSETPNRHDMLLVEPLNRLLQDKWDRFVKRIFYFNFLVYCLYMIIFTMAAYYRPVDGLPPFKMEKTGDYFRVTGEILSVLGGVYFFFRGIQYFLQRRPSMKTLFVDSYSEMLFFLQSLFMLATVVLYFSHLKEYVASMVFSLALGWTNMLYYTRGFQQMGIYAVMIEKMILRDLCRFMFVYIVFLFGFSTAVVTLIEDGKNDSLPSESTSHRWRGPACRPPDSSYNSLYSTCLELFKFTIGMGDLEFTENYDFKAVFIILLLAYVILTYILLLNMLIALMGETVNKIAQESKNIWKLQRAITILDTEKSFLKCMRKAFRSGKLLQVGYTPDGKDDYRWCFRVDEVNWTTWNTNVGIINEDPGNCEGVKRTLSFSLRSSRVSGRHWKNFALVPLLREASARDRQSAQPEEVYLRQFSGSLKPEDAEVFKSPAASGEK

`O=C(O)c1ccc(-c2cn(-c3ccc(-n4nc(C(F)(F)F)cc4C(F)(F)F)cc3)nn2)cc1`: the Activity in test [1] was 198%; in test [2] it was 213%; in the test on Jurkat [3] it was 236%. Also, the result (in the test filed under Homo sapiens; in test [6]; in test [7]; in test [8]; in [9]; in the test with Jurkat [10]) was Active. In addition, the result (with Jurkat [11]; in test [13]; in test [14]; in test [15]; with Jurkat [16]) was Active. Besides, the inhibition result in test [4], in [5] and in test [17] was “inactive” throughout. The outcome in test [12] was inactive.
